Measured values published in ChEMBL document CHEMBL1208769, “Anti-T. cruzi activities and QSAR studies of 3-arylquinoxaline-2-carbonitrile di-N-oxides” (Bioorg Med Chem Lett, 2010).

Assays:
Trypanosoma cruzi [1] = assay: Antitrypanosomal activity against Trypanosoma cruzi Tulahuen 2 epimastigotes; assay type: functional, organism-based
Trypanosoma cruzi [2] = assay: Antitrypanosomal activity against Trypanosoma cruzi Tulahuen 2 epimastigotes assessed as inhibition of parasite growth at 25 uM relative to control; assay type: functional; conditions: read-out: GI
How it was run: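 Epimastigotes of T. cruzi Tulahuen 2 strain exposed to compound at 25 µM. Growth inhibition is given as percentage relative to untreated parasites. Values are means of three separate experiments, SD under 10%.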

[3] = Octanol-water partition coefficient of the compound; assay type: physicochemical

| IC50 (Trypanosoma cruzi [1]) [µM] | logP [3] | SMILES | inhibition of growth at 25 µM (Trypanosoma cruzi [2]) [%] |
| --- | --- | --- | --- |
| 25 | 0.582 | N#Cc1c(-c2ccco2)[n+]([O-])c2ccccc2[n+]1[O-] | 46.3 |
| 6.5 | 1.91 | COc1ccccc1N1CCN(c2c(C#N)[n+]([O-])c3cc(Cl)ccc3[n+]2[O-])CC1 | 100 |
| 18.1 | 0.845 | Cc1ccc2c(c1)[n+]([O-])c(C#N)c(-c1ccco1)[n+]2[O-] | 68.5 |
| 23.7 | 2.09 | Cc1ccc(-c2c(C#N)[n+]([O-])c3ccccc3[n+]2[O-])cc1 | 104 |
| 18.1 | 2.35 | N#Cc1c(-c2ccc(Cl)cc2)[n+]([O-])c2ccccc2[n+]1[O-] | 97.1 |
| 14.8 | 1.62 | Cc1ccc2c(c1)[n+]([O-])c(C#N)c(-c1cccs1)[n+]2[O-] | 74.3 |
| 12.5 | 1.5 | N#Cc1c(-c2ccco2)[n+]([O-])c2ccc(C(F)(F)F)cc2[n+]1[O-] | 100 |
| 14.6 | 2.87 | Cc1ccc(-c2c(C#N)[n+]([O-])c3cc(F)c(F)cc3[n+]2[O-])cc1 | 86.2 |
| 7.8 | 2.27 | N#Cc1c(-c2cccs2)[n+]([O-])c2ccc(C(F)(F)F)cc2[n+]1[O-] | 100 |
| 14.5 | 1.94 | N#Cc1c(-c2ccc(OC(F)(F)F)cc2)[n+]([O-])c2ccccc2[n+]1[O-] | 100 |
| 10.4 | 2.15 | N#Cc1c(-c2cccs2)[n+]([O-])c2cc(F)c(F)cc2[n+]1[O-] | 82.9 |
| 14.4 | 2.62 | N#Cc1c(-c2ccc(F)cc2)[n+]([O-])c2ccc(F)cc2[n+]1[O-] | 63.8 |
| 29 | 2.33 | COc1ccc(-c2c(C#N)[n+]([O-])c3cc(Cl)c(Cl)cc3[n+]2[O-])cc1 | 42.7 |
| 16.7 | 1.87 | Cc1cc2c(cc1C)[n+]([O-])c(-c1cccs1)c(C#N)[n+]2[O-] | 84.8 |
| 18.3 | 2.06 | COc1ccc(-c2c(C#N)[n+]([O-])c3cc(C)c(C)cc3[n+]2[O-])cc1 | 100 |
| 6.7 | 2.99 | N#Cc1c(N2CCN(c3cccc(C(F)(F)F)c3)CC2)[n+]([O-])c2ccc(Cl)cc2[n+]1[O-] | 94 |
| 15.3 | 2.62 | N#Cc1c(-c2ccccc2)[n+]([O-])c2cc(F)c(F)cc2[n+]1[O-] | 81.1 |
| 12.1 | 2.09 | COc1ccc(-c2c(C#N)[n+]([O-])c3cc(F)c(F)cc3[n+]2[O-])cc1 | 91.6 |
| 19.3 | 1.58 | COc1ccc2c(c1)[n+]([O-])c(C#N)c(-c1ccccc1)[n+]2[O-] | 111 |
| 13.1 | 2.33 | N#Cc1c(-c2ccc(OC(F)(F)F)cc2)[n+]([O-])c2ccc(F)cc2[n+]1[O-] | 80.2 |
| 10.7 | 2.45 | COc1ccc(-c2c(C#N)[n+]([O-])c3cc(C(F)(F)F)ccc3[n+]2[O-])cc1 | 114 |
| 10.4 | 2.41 | N#Cc1c(-c2cccs2)[n+]([O-])c2cc(Cl)c(Cl)cc2[n+]1[O-] | 78.5 |
| 15.1 | 2.72 | N#Cc1c(-c2ccccc2)[n+]([O-])c2ccc(C(F)(F)F)cc2[n+]1[O-] | 100 |
| 7.1 | 1.89 | N#Cc1c(-c2cccs2)[n+]([O-])c2ccc(Cl)cc2[n+]1[O-] | 100 |
| 13 | 1.75 | N#Cc1c(-c2cccs2)[n+]([O-])c2ccc(F)cc2[n+]1[O-] | 100 |

| IC50 (Trypanosoma cruzi [1]) [µM] | logP [3] | SMILES | inhibition of growth at 25 µM (Trypanosoma cruzi [2]) [%] |
| --- | --- | --- | --- |
| 7.2 | 2.68 | N#Cc1c(-c2ccc(OC(F)(F)F)cc2)[n+]([O-])c2cc(Cl)c(Cl)cc2[n+]1[O-] | 82 |
| 14.3 | 2.09 | COc1ccc(-c2c(C#N)[n+]([O-])c3cc(Cl)ccc3[n+]2[O-])cc1 | 110 |
| 15.4 | 2.23 | N#Cc1c(-c2ccccc2)[n+]([O-])c2ccc(F)cc2[n+]1[O-] | 89.4 |
| 20.1 | 1.1 | Cc1cc2c(cc1C)[n+]([O-])c(-c1ccco1)c(C#N)[n+]2[O-] | 64.7 |
| 17.4 | 2.6 | Cc1ccc2c(c1)[n+]([O-])c(C#N)c(-c1ccc(Cl)cc1)[n+]2[O-] | 88.4 |
| 19.3 | 1.58 | COc1ccc(-c2c(C#N)[n+]([O-])c3ccccc3[n+]2[O-])cc1 | 110 |
| 17.4 | 2.48 | Cc1ccc(-c2c(C#N)[n+]([O-])c3cc(F)ccc3[n+]2[O-])cc1 | 87.3 |
| 16.4 | 2.72 | Cc1cc2c(cc1C)[n+]([O-])c(-c1ccc(F)cc1)c(C#N)[n+]2[O-] | 92.5 |
| 16.4 | 2.83 | Cc1cc2c(cc1C)[n+]([O-])c(-c1ccc(Cl)cc1)c(C#N)[n+]2[O-] | 98.7 |
| 13.1 | 1.64 | N#Cc1c(-c2ccco2)[n+]([O-])c2cc(Cl)c(Cl)cc2[n+]1[O-] | 67 |
| 14.3 | 2.09 | COc1ccc2c(c1)[n+]([O-])c(C#N)c(-c1ccc(Cl)cc1)[n+]2[O-] | 111 |
| 18.9 | 1.11 | N#Cc1c(-c2ccco2)[n+]([O-])c2ccc(Cl)cc2[n+]1[O-] | 64.5 |
| 18.9 | 1.82 | COc1ccc2c(c1)[n+]([O-])c(C#N)c(-c1ccc(C)cc1)[n+]2[O-] | 112 |
| 14.3 | 1.11 | COc1ccc2c(c1)[n+]([O-])c(C#N)c(-c1cccs1)[n+]2[O-] | 109 |
| 8.2 | 1.69 | COc1ccc2c(c1)[n+]([O-])c(C#N)c(-c1ccc(OC(F)(F)F)cc1)[n+]2[O-] | 100 |
| 14.3 | 1.97 | COc1ccc(-c2c(C#N)[n+]([O-])c3cc(F)ccc3[n+]2[O-])cc1 | 92.2 |
| 23.7 | 2.09 | Cc1ccc2c(c1)[n+]([O-])c(C#N)c(-c1ccccc1)[n+]2[O-] | 88.1 |
| 11.3 | 2.87 | N#Cc1c(-c2ccc(Cl)cc2)[n+]([O-])c2cc(F)c(F)cc2[n+]1[O-] | 80.9 |
| 50 | 2.33 | Cc1ccc(-c2c(C#N)[n+]([O-])c3cc(C)ccc3[n+]2[O-])cc1 | 41.6 |
| 9.2 | 2.79 | N#Cc1c(-c2ccc(OC(F)(F)F)cc2)[n+]([O-])c2ccc(C(F)(F)F)cc2[n+]1[O-] | 100 |
| 14.9 | 0.983 | N#Cc1c(-c2ccco2)[n+]([O-])c2ccc(F)cc2[n+]1[O-] | 83.4 |
| 17.4 | 2.6 | Cc1ccc(-c2c(C#N)[n+]([O-])c3cc(Cl)ccc3[n+]2[O-])cc1 | 104 |
| 12.7 | 1.35 | N#Cc1c(-c2cccs2)[n+]([O-])c2ccccc2[n+]1[O-] | 100 |
| 13.2 | 2.74 | N#Cc1c(-c2ccc(F)cc2)[n+]([O-])c2ccc(Cl)cc2[n+]1[O-] | 92.7 |

| SMILES | IC50 (Trypanosoma cruzi [1]) [µM] | logP [3] | inhibition of growth at 25 µM (Trypanosoma cruzi [2]) [%] |
| --- | --- | --- | --- |
| N#Cc1c(NC(=O)c2ccco2)[n+]([O-])c2cc(F)c(F)cc2[n+]1[O-] | 19.2 | 0.868 | 53.1 |
| N#Cc1c(NC(=O)c2cccs2)[n+]([O-])c2cc(F)c(F)cc2[n+]1[O-] | 10.8 | 1.62 | 92.4 |
